Compound activity deposited in PubChem by several laboratories.
Sampled rows, rich in hits. Any-hit rate of the full collection: about 2.4%.
DAGLB inh – blocks human DAGLB lipase activity. HEK293T DAGLB membrane lysate, EnzChek fluorogenic substrate. AID 504411. Q8NCG7. hit rate 0.059% among 340,000. inhibition, % at 5.17 µM; in the data active = inhibition above about 34%
MIN6 prolif-1 – induces beta-cell replication in MIN6 cells; MIN6 cells proliferation, ATPlite luminescence, 48 h; cells starved in 0.2% serum; 100% = growth in 10% serum; proliferation, % at 10 µM; hit rate 0.29% among 330,000;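 active = compounds whose signal lies at least 3.5 SD above the mean of all wells on their plate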
CendR NRP1 mod – modulators of CendR peptide binding to human neuropilin-1; FAM-RPARPAR peptide binding to NRP-1, fluorescence polarization; inhibition, % at 25 µM; hit rate 0.85% among 360,000;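 active = inhibition or corrected inhibition above about 18%, plus a signal ratio from 0.5 to 1.5, limit read from the data, passing the limit was not always enough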
Target sequence (O14786 whole entry, looked up): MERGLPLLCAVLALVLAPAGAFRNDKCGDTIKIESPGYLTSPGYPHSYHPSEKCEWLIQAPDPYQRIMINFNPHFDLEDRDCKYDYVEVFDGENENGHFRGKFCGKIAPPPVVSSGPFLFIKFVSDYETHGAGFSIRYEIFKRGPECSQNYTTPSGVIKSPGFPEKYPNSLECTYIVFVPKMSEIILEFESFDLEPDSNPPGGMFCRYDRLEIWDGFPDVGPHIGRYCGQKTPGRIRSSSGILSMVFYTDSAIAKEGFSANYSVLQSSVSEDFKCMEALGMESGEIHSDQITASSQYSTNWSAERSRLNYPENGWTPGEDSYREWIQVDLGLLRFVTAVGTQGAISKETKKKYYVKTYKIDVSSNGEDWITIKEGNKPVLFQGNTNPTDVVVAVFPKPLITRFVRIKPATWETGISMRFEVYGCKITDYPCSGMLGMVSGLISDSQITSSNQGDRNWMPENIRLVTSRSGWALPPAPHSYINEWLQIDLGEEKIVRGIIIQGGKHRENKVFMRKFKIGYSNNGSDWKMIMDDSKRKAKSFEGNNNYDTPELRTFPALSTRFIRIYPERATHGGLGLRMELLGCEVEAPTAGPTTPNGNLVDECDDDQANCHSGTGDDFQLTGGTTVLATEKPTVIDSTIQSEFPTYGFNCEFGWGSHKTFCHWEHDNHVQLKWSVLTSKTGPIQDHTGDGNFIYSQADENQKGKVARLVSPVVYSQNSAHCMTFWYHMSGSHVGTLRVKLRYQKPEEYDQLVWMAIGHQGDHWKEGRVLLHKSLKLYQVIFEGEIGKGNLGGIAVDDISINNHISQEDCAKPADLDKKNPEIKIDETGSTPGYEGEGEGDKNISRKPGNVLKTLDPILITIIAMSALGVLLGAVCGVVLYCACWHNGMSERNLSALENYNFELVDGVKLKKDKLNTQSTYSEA
SENP1 FRET inh – blocks the human SENP1 SUMO protease catalytic domain; Q9P0U3; recombinant SENP1 catalytic domain, CyPet-SUMO1-YPet FRET cleavage; inhibition, % at 10 µM; hit rate 0.21% among 360,000;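 active = inhibition at least 30% at 10 µM, raw YFP signal under a set limit, fluorescence ratio 0.5 to 1.5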
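Compound: 10 µM single point, 0.5% DMSO; Test system: hSENP1 catalytic domain, recombinant; Timing: 50 min reaction at room temperature; Technique: FRET, CFP and YFP emission; Control set: no-enzyme wells low, DMSO-plus-enzyme wells high control.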
MT1-MMP act inh – blocks activation of human MT1-MMP; P50281; hit rate 0.061% among 360,000; HT1080 RFP-PRO-GFP cells, GFP/RFP ratio fluorescence, overnight; percent of plate control window, DMSO zero; GFP/RFP ratio change, % at 20 µM;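 active = GFP/RFP ratio change of at least 30% with cell ATP level not reduced by more than half and red fluorescence within 50% of control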
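Compound: 20 µM single dose, 1% DMSO / System: HT1080 RFP-PRO-GFP cells / Controls: DMSO and RFP-L50D-GFP cell wells / Read-out basis: GFP/RFP fluorescence ratio / Schedule: overnight compound exposure at 37 °C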
Myeloid diff 2 – promotes myeloid progenitor differentiation | ER-HoxA9 myeloid progenitors, lysozyme-GFP differentiation, flow cytometry | calls only at 10 µM | hit rate 1% among 360,000;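 active = normalized GFP-positive differentiation at or above the plate's own cutoff, the solvent-only control mean plus 3 SD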;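 also: cells exposed to compound for four days before flow analysis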
MIN6 prolif-2 – MIN6 beta-cell replication induction, confirmed; shares compounds with MIN6 prolif-1; MIN6 beta-cell proliferation, ATPlite luminescence, 48 h; cells kept in 0.2% serum; scaled between 0.2% and 10% serum; proliferation increase, % at 50 µM; 920 tested, under 10 active; AID 463095;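 active = proliferation increase above 40% at any of the four tested concentrations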
Each line names hits and unclear results; the compound was inactive in the other large screens (follow-up assays come after a bar, where shown).

O=C(O)Cc1ccc(NC(=O)c2ccc(NC(=O)C3CC3)cc2)cc1	none
CCCNC(=O)c1cc(C2CCCCN2C(=O)c2cc(F)ccc2C)on1 (stereo unspecified)	none (no result: DAGLB inh, MIN6 prolif-1)
CCN(C)c1cc2c(c3c1ccn3C)C1CCC2C1 (stereo unspecified)	none (no result: DAGLB inh, MIN6 prolif-1)
CCOC(=O)c1ccc(NC(=O)CC2SC3=NCCN3C2=O)cc1 (stereo unspecified)	MIN6 prolif-1 5.8 | MIN6 prolif-2 inactive
COc1ccc(C(=O)NNS(=O)(=O)c2ccccc2)cc1	MIN6 prolif-1 0.0 | MIN6 prolif-2 inactive
COc1ccc2nc(C)cc(SCC(=O)NNC(=O)COc3cccc4ccccc34)c2c1	none
COc1cc2c(cc1OC)C1=C(C#N)CCC(=NC(=O)c3ccco3)N1CC2	MIN6 prolif-1 9.8 | MIN6 prolif-2 inactive
CC(C)(Oc1ccc(Cl)cc1)C(=O)Nc1c2c(nn1C(C)(C)C)CS(=O)(=O)C2	MIN6 prolif-1 15.2 | MIN6 prolif-2 inactive
CC(C)C[C@H](NC(=O)N1CCn2c1nc1ccccc12)C(=O)N1CCCCC1	MIN6 prolif-1 12 | MIN6 prolif-2 inactive
COc1ccc(CNC(=O)CN(CCC(C)C)S(=O)(=O)c2ccc3c(c2)OCCO3)cc1	MIN6 prolif-1 5.3 | MIN6 prolif-2 inactive
CCn1nc(NC(=O)c2cccs2)c2cc3ccccc3nc21	MIN6 prolif-1 8.2 | MIN6 prolif-2 inactive
O=C(CC1NC2CCCCC2NC1=O)Nc1ccc2c(c1)OCO2 (stereo unspecified)	none
O=C(Nc1cccc2cccnc12)c1ccc(Cl)cc1	MIN6 prolif-1 5.9 | MIN6 prolif-2 inactive
CCOC(=O)C1=C(CSc2nc3c(cc2C#N)CCC3)OC(N)=C(C#N)C1c1ccccc1 (stereo unspecified)	none
CCc1nnc(NC(=O)COc2ccccc2[N+](=O)[O-])s1	MIN6 prolif-1 4.6 | MIN6 prolif-2 inactive
COC(=O)c1ccc(NC(=O)CN2C(=O)CNC2=O)cc1	none
CC(C)Cc1ccc(-c2cc3nc(NCC4CC4)ccn3n2)cc1	none (no result: DAGLB inh, MIN6 prolif-1)
O=C(NCCOc1ccccc1F)C1CC(=O)N(c2ccc3c(c2)OCCO3)C1 (stereo unspecified)	none
CCc1nn(C(CC)C(=O)NCc2cccc(OC)c2OC)c(=O)c2cc3occc3n12 (stereo unspecified)	MIN6 prolif-1 13.7 | MIN6 prolif-2 inactive
CN1CCN(C(=S)SCC(=O)Nc2nc(-c3ccccc3)c(-c3ccccc3)o2)CC1	none
COc1ccc(-c2cnnn2-c2ccc(N)cc2)cc1OC	MIN6 prolif-1 7.6 | MIN6 prolif-2 inactive
C[C@H](CO)N1C[C@H](C)[C@@H](CN(C)S(=O)(=O)c2ccc(F)cc2)Oc2ccc(NC(=O)Cc3ccccc3)cc2C1=O	none
O=C(c1ccc(F)cc1)C1CCN(C(=O)NC2CCCCC2)CC1	none
COc1ccc(/C=C/C(=O)C(C)(C)C)cc1OC	MIN6 prolif-1 6.6 | MIN6 prolif-2 inactive
CC(C)Nc1nc(NC(C)(C)C)nc(Oc2ccc(=O)n(-c3ccccc3)n2)n1	MIN6 prolif-1 7.5 | MIN6 prolif-2 inactive
COc1ccc(NC(C)=O)cc1S(=O)(=O)Nc1ccc2c(c1)OCCO2	MIN6 prolif-1 7.9 | MIN6 prolif-2 inactive
O=S(=O)(c1ccccc1Cl)N1CCCC(c2nc(-c3cccnc3)no2)C1 (stereo unspecified)	MIN6 prolif-1 7.4 | MIN6 prolif-2 inactive
CCOC(=O)C(C)Oc1ncnc2cccc(F)c12 (stereo unspecified)	none
COc1cc2c(cc1OC)C(COc1ccccc1OC)N(C(=O)c1ccco1)CC2 (stereo unspecified)	MIN6 prolif-1 8.8 | MIN6 prolif-2 inactive
COc1cccc(CNC2CCCc3ccccc32)c1OC (stereo unspecified)	MIN6 prolif-1 9.1 | MIN6 prolif-2 inactive
COc1ccc(-c2csc(N3CCC(c4ccccc4)CC3)n2)cc1	none
COc1ccc(S(=O)(=O)N2CCOCC2)cc1NC(=O)/C=C/c1ccccc1	none
O=C(O)COc1ccc2nsnc2c1Cl	none
CN(C)c1cc[n+](CC[n+]2ccc(N(C)C)cc2)cc1	none
COc1ccccc1CCC(=O)Nc1ccc(S(=O)(=O)Nc2nccs2)cc1	MIN6 prolif-1 13.0 | MIN6 prolif-2 inactive
O=C(CSc1nc2ccc(Cl)cc2[nH]1)c1c[nH]c2ccccc12	none
O=c1c2ccccc2nc(SCc2cn3ccsc3n2)n1-c1ccccc1	MIN6 prolif-1 6.1 | MIN6 prolif-2 inactive
NC(=O)C1=C[C@H](c2ccc(C(F)(F)F)cc2)C[C@H](OCCCCO)O1	none
O=C(NCc1ccccc1)c1cc(C2CCCCN2C(=O)CCCc2ccccc2)on1 (stereo unspecified)	none (no result: DAGLB inh, MIN6 prolif-1)
CC(C)c1nc2oc3c(NCc4ccccn4)ncnc3c2c2c1COC(C)(C)C2	MIN6 prolif-1 7.4 | MIN6 prolif-2 inactive
CC(=O)Nc1ccc(SCc2csc(C)n2)cc1	none
COc1ccc([N+](=O)[O-])cc1NC(=O)c1ccc(N2C(=O)CCC2=O)cc1	MIN6 prolif-1 7.8 | MIN6 prolif-2 inactive
CCOc1ccc2c(c1)-c1c(ssc1=S)C(C)(C)N2C(=O)CSC1=NCCS1	none
CC1(C)Oc2ccc3ccc(=O)oc3c2C(/C=N/O)=C1Cl	none
Nc1nc(CSc2nc3ccccc3s2)nc(N2CCCCC2)n1	MIN6 prolif-1 9.0 | MIN6 prolif-2 inactive
CCOC(=O)/C(C#N)=C\c1ccc(O)c(OC)c1	none
CCOc1ccc(C(=O)Nc2ccc3c(c2)OCO3)cc1OCC	MIN6 prolif-1 5.5 | MIN6 prolif-2 inactive
CC1Oc2ccccc2N(CC(=O)N(Cc2ccccc2)Cc2ccccn2)C1=O (stereo unspecified)	MIN6 prolif-1 10 | MIN6 prolif-2 inactive
Cc1ccc(C(c2sc3ncnn3c2O)N2CCC(C)CC2)cc1 (stereo unspecified)	MIN6 prolif-1 12 | MIN6 prolif-2 inactive
NS(=O)(=O)c1ccc(N/C=C\C(=O)c2ccc(F)cc2)cc1	none
COc1ccccc1Nc1nc(C)nc2c1oc1ccccc12	MIN6 prolif-1 10 | MIN6 prolif-2 inactive
